In PMC9844543 (Nano letters, 2022):

Test: Critical gelation concentration by vial inversion after addition of PBS
Format: physicochemical
Summary of the method: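 Self-assembling collagen-binding peptide amphiphile filaments were dissolved in water. They were either left unsprayed, sprayed with an atomizer, or emitted from a jet nebulizer as a respirable aerosol. PBS was then added to give 1× PBS, and gelation was judged by vial inversion.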

LRELHLNNN [CBDA]
critical gelation concentration (CGC) (after spraying with an atomizer): 1 mM
critical gelation concentration (CGC) (filaments in water, PBS added to final 1× PBS, not sprayed): ~ 1 mM
